According to ChEMBL document CHEMBL3124843, “Synthesis, cytostatic, antimicrobial, and anti-HCV activity of 6-substituted 7-(het)aryl-7-deazapurine ribonucleosides” (J Med Chem, 2014):
The source made the active and inactive calls. No rule for the calls is given here.

Assays:
[1] = Cytotoxicity against human HuH7 cells infected with Hepatitis C virus subtype 1b; type: cell-based, Huh-7
[2] = system: Hepatitis C virus; assay: Antiviral activity against Hepatitis C virus subtype 1b infected in human HuH7 cells; type: functional, organism-based, Hepacivirus hominis; conditions: genotype 1b, Huh-7
[3] = system: Candida tropicalis; assay: Antifungal activity against Candida tropicalis after 48 hrs; type: functional, organism-based
[4] = system: Pichia kudriavzevii; assay: Antifungal activity against Candida crusei after 48 hrs; type: functional, organism-based
[5] = system: Candida parapsilosis; assay: Antifungal activity against Candida parapsilosis after 48 hrs; type: functional, organism-based
[6] = system: Candida albicans; assay: Antifungal activity against Candida albicans after 48 hrs; type: functional, organism-based
[7] = system: Pseudomonas aeruginosa; assay: Antibacterial activity against multi-resistant Pseudomonas aeruginosa A/16575 after 24 hrs; type: functional, organism-based
[8] = system: Escherichia coli; assay: Antibacterial activity against multi-resistant Escherichia coli C/16702 after 24 hrs; type: functional, organism-based
[9] = system: Staphylococcus haemolyticus; assay: Antibacterial activity against methicillin-resistant Staphylococcus haemolyticus A/16568 after 24 hrs; type: functional, organism-based
[10] = system: Staphylococcus aureus; assay: Antibacterial activity against methicillin-resistant Staphylococcus aureus MRSA 4591 after 24 hrs; type: functional, organism-based
[11] = system: Pseudomonas aeruginosa; assay: Antibacterial activity against Pseudomonas aeruginosa CCM 3955 after 24 hrs; type: functional, organism-based
[12] = system: Escherichia coli; assay: Antibacterial activity against Escherichia coli CCM 3954 after 24 hrs; type: functional, organism-based
[13] = system: Staphylococcus aureus; assay: Antibacterial activity against Staphylococcus aureus CCM 3953 after 24 hrs; type: functional, organism-based
[14] = system: Enterococcus faecalis; assay: Antibacterial activity against Enterococcus faecalis CCM 4224 after 24 hrs; type: functional, organism-based
[15] = Antiproliferative activity against human HeLaS3 cells after 72 hrs by XTT assay; type: functional, cell-based; conditions: HeLa S3, 72 h
In short: (§1)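 Antiproliferative test on HL-60 promyelocytic leukemia and HeLa S3 cervical carcinoma cells growing in liquid suspension.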

[16] = system: HL-60; assay: Antiproliferative activity against human HL60 cells after 72 hrs by XTT assay; type: functional, cell-based; conditions: HL-60, 72 h; in short: as §1
[17] = system: HepG2; assay: Antiproliferative activity against human HepG2 cells after 72 hrs by XTT assay; type: functional, cell-based; conditions: HepG2, 72 h
[18] = system: MRC5; assay: Cytostatic activity against human MRC5 cells after 72 hrs by MTT assay; type: ADME, cell-based; conditions: MRC5, 72 h
In short: (§2)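 IC50 is the concentration that cuts cell growth by 50%, read by quantitative metabolic MTT staining after a 3-day treatment. The resistant sublines were made by raising the concentration of the cytotoxic drug step by step. CEM-DNR-bulk (daunorubicin-selected) stably overexpresses mrp-1. K562-TAX (paclitaxel-selected) expresses only mdr-1. HCT116p53−/− carries null p53 alleles. BJ and MRC-5 are nonmalignant fibroblasts.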

[19] = system: BJ; assay: Cytostatic activity against human BJ cells after 72 hrs by MTT assay; type: ADME, cell-based; in short: as §2
[20] = system: HCT-116; assay: Cytostatic activity against p53-deficient human HCT116 cells after 72 hrs by MTT assay; type: functional, cell-based; conditions: HCT-116, 72 h; in short: as §2
[21] = system: HCT-116; assay: Cytostatic activity against human HCT116 cells after 72 hrs by MTT assay; type: functional, cell-based; conditions: HCT-116, 72 h; in short: as §2
[22] = system: A549; assay: Cytostatic activity against human A549 cells after 72 hrs by MTT assay; type: functional, cell-based; conditions: A549, 72 h; in short: as §2
[23] = system: K562; assay: Cytostatic activity against paclitaxel-resistant human K562 cells after 72 hrs by MTT assay; type: functional, cell-based; conditions: K562, 72 h; in short: as §2
[24] = system: K562; assay: Cytostatic activity against human K562 cells after 72 hrs by MTT assay; type: functional, cell-based; conditions: K562, 72 h; in short: as §2
[25] = Cytostatic activity against human CEM-DNR-bulk cells after 72 hrs by MTT assay; type: functional, cell-based; in short: as §2
[26] = system: CCRF-CEM; assay: Cytostatic activity against human CCRF-CEM cells after 72 hrs by MTT assay; type: functional, cell-based; in short: as §2

Row | Structure (SMILES) | CC50 [1] [µM] | EC50 [2] [µM] | Activity [3] | Activity [4] | Activity [5] | Activity [6] | Activity [7] | Activity [8] | Activity [9] | Activity [10] | Activity [11] | Activity [12] | Activity [13] | Activity [14] | IC50 [15] [µM] | IC50 [16] [µM] | IC50 [17] [µM] | IC50 [18] [µM] | IC50 [19] [µM] | IC50 [20] [µM] | other results
1 | COc1nc(N)nc2c1c(-c1ccco1)cn2[C@@H]1O[C@H](CO)[C@@H](O)[C@H]1O | > 44 | 2.44 | inactive | inactive | inactive | inactive | inactive | inactive | inactive | inactive | inactive | inactive | inactive | inactive | > 20 | > 20 | > 20 | 89.7 | > 100 | > 20 | IC50 [21]: > 20 µM; IC50 [22]: > 20 µM; IC50 [23]: > 20 µM; IC50 [24]: > 20 µM; IC50 [25]: > 20 µM; IC50 [26]: > 20 µM
2 | C#Cc1cn([C@@H]2O[C@H](CO)[C@@H](O)[C@H]2O)c2nc(C)nc(N)c12 | > 44 | 8 | inactive | inactive | inactive | inactive | inactive | inactive | inactive | inactive | inactive | inactive | inactive | inactive | > 20 | > 20 | > 20 | > 100 | > 100 | > 20 | IC50 [21]: > 20 µM; IC50 [22]: > 20 µM; IC50 [23]: 3.29 µM; IC50 [24]: > 20 µM; IC50 [25]: 12.6 µM; IC50 [26]: > 20 µM
3 | Nc1nc(N)c2c(-c3ccco3)cn([C@@H]3O[C@H](CO)[C@@H](O)[C@H]3O)c2n1 | > 44 | 12.5 | inactive | inactive | inactive | inactive | inactive | inactive | inactive | inactive | inactive | inactive | inactive | inactive | > 20 | > 20 | > 20 | > 100 | > 100 | > 20 | IC50 [21]: > 20 µM; IC50 [22]: > 20 µM; IC50 [23]: > 20 µM; IC50 [24]: > 20 µM; IC50 [25]: > 20 µM; IC50 [26]: > 20 µM
4 | Nc1nc(N)c2c(-c3ccoc3)cn([C@@H]3O[C@H](CO)[C@@H](O)[C@H]3O)c2n1 | > 44 | 21.3 | inactive | inactive | inactive | inactive | inactive | inactive | inactive | inactive | inactive | inactive | inactive | inactive | > 20 | > 20 | > 20 | > 100 | > 100 | > 20 | IC50 [21]: > 20 µM; IC50 [22]: > 20 µM; IC50 [23]: > 20 µM; IC50 [24]: > 20 µM; IC50 [25]: > 20 µM; IC50 [26]: > 20 µM
5 | COc1nc(N)nc2c1c(-c1ccsc1)cn2[C@@H]1O[C@H](CO)[C@@H](O)[C@H]1O | > 44 | 14.5 | inactive | inactive | inactive | inactive | inactive | inactive | inactive | inactive | inactive | inactive | inactive | inactive | > 20 | > 20 | > 20 | > 100 | > 100 | > 20 | IC50 [21]: > 20 µM; IC50 [22]: > 100 µM; IC50 [23]: > 20 µM; IC50 [24]: > 20 µM; IC50 [25]: > 20 µM; IC50 [26]: > 20 µM
6 | Nc1nc(N)c2c(-c3cccs3)cn([C@@H]3O[C@H](CO)[C@@H](O)[C@H]3O)c2n1 | > 44 | 10 | inactive | inactive | inactive | inactive | inactive | inactive | inactive | inactive | inactive | inactive | inactive | inactive | > 20 | > 20 | > 20 | > 100 | > 100 | > 20 | IC50 [21]: > 20 µM; IC50 [22]: > 20 µM; IC50 [23]: > 20 µM; IC50 [24]: > 20 µM; IC50 [25]: > 20 µM; IC50 [26]: > 20 µM
7 | COc1nc(N)nc2c1c(-c1cccs1)cn2[C@@H]1O[C@H](CO)[C@@H](O)[C@H]1O | > 44 | 6.07 | inactive | inactive | inactive | inactive | inactive | inactive | inactive | inactive | inactive | inactive | inactive | inactive | > 20 | > 20 | > 20 | > 100 | 99.9 | > 20 | IC50 [21]: > 20 µM; IC50 [22]: > 20 µM; IC50 [23]: > 20 µM; IC50 [24]: > 20 µM; IC50 [25]: > 20 µM; IC50 [26]: > 20 µM
